Measurements: ChEMBL document CHEMBL4130377 (Eur J Med Chem, 2017)
Active and inactive are the calls of the source. No cut-off for these calls is given here.

What was measured:
Mus musculus [1] = experiment: Antiobesity activity in diet-induced obese C57Bl/6 mouse model assessed as plasma insulin level at 3.48 mg/kg, ip administered every other day for 30 days by ELISA (reference value: 13.33 +/- […]); format: functional, organism-based
Mus musculus [2] = experiment: Antiobesity activity in diet-induced obese C57Bl/6 mouse model assessed as plasma triglyceride level at 3.48 mg/kg, ip administered every other day for 30 days (reference value: 0.84 +/- […]); format: functional, organism-based
Mus musculus [3] = experiment: Anorectic activity in overnight fasted ICR mouse assessed as reduction in cumulative food intake at 1000 nmol/kg, ip measured at <2 hrs post dose; format: functional, organism-based
Mus musculus [4] = experiment: Antiobesity activity in diet-induced obese C57Bl/6 mouse model assessed as plasma cholesterol level at 3.48 mg/kg, ip administered every other day for 30 days (reference value: 4.33 +/- […]); format: functional, organism-based
Mus musculus [5] = experiment: Anorectic activity in overnight fasted ICR mouse assessed as reduction in cumulative food intake at 1000 nmol/kg, ip measured at 2 hrs post dose; format: functional, organism-based
Method in brief: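 Male ICR mice, 9 weeks old, […], then given a single i.p. dose of 1000 nmol/kg in 0.9% saline; saline-injected controls. Mice were returned to home cages with preweighed food, which was reweighed at 0.5, 1, 2, 4, 8 and 24 h. Readout is cumulative food intake, n=6-8 per group.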

Mus musculus [6] = experiment: Antiobesity activity in diet-induced obese C57Bl/6 mouse model assessed as serum adiponectin level at 3.48 mg/kg, ip administered every other day for 30 days by ELISA (reference value: 8.9 +/- 0.38 ug/ml); format: functional, organism-based
Method in brief: (§1)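 Male C57Bl/6 mice were fed high-fat diet (60% kcal fat) for 12 weeks; DIO mice were ~38 g at 20 weeks. Dosing was i.p. (10 mL/kg in 0.9% saline) every other day at 9 am for 30 days, with saline controls and low-fat-diet lean mice for reference. Insulin, leptin and adiponectin were measured at study end. n=6-8 per group, means ± SD.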

Mus musculus [7] = experiment: Antiobesity activity in diet-induced obese C57Bl/6 mouse model assessed as serum leptin level at 3.48 mg/kg, ip administered every other day for 30 days by ELISA (reference value: 1.9 +/- 0.07 ng/ml); format: functional, organism-based; method in brief: as §1
Mus musculus [8] = experiment: Body weight lowering effect in ICR mouse assessed as cumulative changes in body weight at 1000 nmol/kg, ip administered every other day for 2 weeks; format: functional, organism-based
Glucagon receptor = Glucagon receptor (Homo sapiens, UniProt P47871); experiment: Agonist activity at human GCGR expressed in HEK293 cells assessed as increase in cAMP accumulation after 20 mins by HTRF assay; format: functional, cell-based
Chain of Glucagon receptor (P47871 whole entry): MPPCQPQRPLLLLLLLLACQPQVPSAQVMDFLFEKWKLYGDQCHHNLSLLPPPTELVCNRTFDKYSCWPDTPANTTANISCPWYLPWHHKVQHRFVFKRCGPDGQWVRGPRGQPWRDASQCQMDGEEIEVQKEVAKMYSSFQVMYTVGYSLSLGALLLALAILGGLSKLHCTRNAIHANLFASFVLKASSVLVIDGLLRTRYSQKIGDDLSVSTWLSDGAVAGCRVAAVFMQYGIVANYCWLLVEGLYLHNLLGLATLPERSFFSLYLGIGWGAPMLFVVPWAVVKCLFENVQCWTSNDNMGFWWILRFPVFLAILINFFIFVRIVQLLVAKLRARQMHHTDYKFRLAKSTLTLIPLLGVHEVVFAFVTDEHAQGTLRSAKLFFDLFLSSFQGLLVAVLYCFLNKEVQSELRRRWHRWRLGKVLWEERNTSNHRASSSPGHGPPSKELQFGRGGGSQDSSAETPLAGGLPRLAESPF

Mus musculus [9] = experiment: Anorectic activity in overnight fasted ICR mouse assessed as reduction in cumulative food intake at 1000 nmol/kg, ip measured up to 8 hrs post dose

GLUCAGON
Activity (Mus musculus [1]): 8.41 ng/mL
Activity (Mus musculus [2]): 1.19 mmol/L
Activity (Mus musculus [3]): Active
Activity (Mus musculus [4]): 5.08 mmol/L
Activity (Mus musculus [5]): inactive
Activity (Mus musculus [6]): 12.2 µg/mL
Activity (Mus musculus [7]): 1.79 ng/mL
Activity (Mus musculus [8]): inactive

CC[C@H](C)[C@H](NC(=O)[C@H](Cc1ccccc1)NC(=O)[C@H](CCC(=O)O)NC(=O)[C@H](CCCCN)NC(=O)[C@H](C)NC(=O)[C@H](C)NC(=O)[C@H](CCC(N)=O)NC(=O)CNC(=O)[C@H](CCC(=O)O)NC(=O)[C@H](CC(C)C)NC(=O)[C@H](Cc1ccc(O)cc1)NC(=O)[C@H](CO)NC(=O)[C@H](CO)NC(=O)[C@@H](NC(=O)[C@H](CC(=O)O)NC(=O)[C@H](CO)NC(=O)[C@@H](NC(=O)[C@H](Cc1ccccc1)NC(=O)[C@@H](NC(=O)CNC(=O)[C@H](CCC(=O)O)NC(=O)[C@H](C)NC(=O)[C@@H](N)Cc1c[nH]cn1)[C@@H](C)O)[C@@H](C)O)C(C)C)C(=O)N[C@@H](C)C(=O)N[C@@H](Cc1c[nH]c2ccccc12)C(=O)N[C@@H](CC(C)C)C(=O)N[C@H](C(=O)N[C@@H](CCCCN)C(=O)NCC(=O)N[C@@H](CCCN=C(N)N)C(=O)NCC(=O)O)C(C)C
EC50 (Glucagon receptor): Not Active
Activity (Mus musculus [9]): Active
Activity (Mus musculus [8]): inactive
